Results published in ChEMBL document CHEMBL1909561, “Stable and orally bio-available pro-drugs of CPS11” (Bioorg Med Chem Lett, 2011).
Active and inactive are the calls of the source. The calls are words filed in the database; no cut-off is given here.

Columns and labels:
[1] = Bioavailability in intragastrically administered rat; type: ADME, organism-based; conditions: in vivo, po
Method in brief: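 Single intragastric dose given to rats; oral bioavailability determined.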

Rattus norvegicus = experiment: Prodrug activation in IV dosed rat assessed as formation of CPS11; type: organism-based; conditions: in vivo
Mus musculus [2] = experiment: Toxicity in mouse assessed as body weight loss at 65 mg/kg, ip for 5 days co-administered with taxol at 5 mg/kg, iv on day 7 post challenge; type: organism-based; conditions: in vivo, 120 h
Method in brief: (§1)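 Mice bearing MX-1 human breast tumour fragments (1–2 mm³, implanted subcutaneously in the right flank), five per group. Treatment began on day 7 after inoculation, at a tumour size of about 200 mm³. Groups received vehicle, test compound at 65 mg/kg once daily for five consecutive days, or the same schedule plus Taxol 5 mg/kg iv once on day 7. Survival and body weight loss were monitored.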

Mus musculus [3] = experiment: Toxicity in mouse assessed as mouse survival at 65 mg/kg, ip for 5 days co-administered with taxol at 5 mg/kg, iv on day 7 post challenge; type: organism-based; conditions: in vivo, 120 h; method in brief: as §1
[4] = Stability of the compound in aqueous solution after 8 hrs; type: physicochemical; conditions: buffer
Method in brief: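 Stability followed in aqueous solution over 8 h.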

[5] = Stability of the compound assessed as purity after 2 months by HPLC method (reference value: 98.9%); type: physicochemical; conditions: 1461 h
[6] = Aqueous solubility of the compound after 8 hrs by UV spectroscopy; type: physicochemical
MX1 [7] = experiment: Antitumor activity against human MX1 cells implanted subcutaneously in mouse at 5 mg/kg, iv administered on day 7 post challenge; type: functional
Method in brief: (§2)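 Mice implanted subcutaneously in the right flank with 1–2 mm³ MX-1 tumor fragments. Dosing began on day 7, at about 200 mm³ tumor size. Five mice per group: vehicle; 65 mg/kg once daily for five consecutive days; or that regimen plus Taxol 5 mg/kg iv once on day 7. Read-outs were tumor growth inhibition rate, survival and body weight.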

[8] = (§3) Antiproliferative activity against human ECV304 cells assessed as growth inhibition after 72 hrs by MTT assay; type: cell-based, ECV-304; conditions: human, ECV304 cells; read-out: GI
Method in brief: (§4)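 ECV-304 grown in RPMI 1640 with 10% bovine serum, seeded 6000 cells/well and left to attach overnight at 37 °C, 5% CO₂. Medium then replaced by fresh medium with 1% FBS plus test agent or DMSO vehicle for 72 h. MTT added for a further 4 h, absorbance read at 535 nm. Duplicate wells, three independent repeats.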

HUVEC [9] = experiment: Antiproliferative activity against human HUVEC assessed as tube formation at 195 uM after 24 hrs; type: cell-based
Method in brief: (§5)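 HUVECs in M199 with 20% bovine serum and 20 ng/mL bFGF, seeded at 20,000 cells/well onto Matrigel that had gelled 30 min at 37 °C, left to attach overnight. Medium changed to one containing test agent or vehicle (0.5% DMSO) and cultured 24 h at 37 °C, 5% CO₂. Each well photographed and counted.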

HUVEC [10] = experiment: Antiproliferative activity against human HUVEC at 195 uM after 24 hrs; type: cell-based; method in brief: as §5
ECV-304 = experiment: as §3; type: cell-based; conditions: for IC50: Homo sapiens, ECV-304, 72 h; for growth inhibition (GI): human, ecv-304, 72 h; method in brief: as §4
[11] = Toxicity in ip dosed nude mouse administered for 2 weeks; type: organism-based; conditions: in vivo
PC-3 = experiment: Antitumor activity against human PC3 cells in xenograft model; type: functional
[12] = Stability of the compound after 1 month by HPLC method (reference value: 91.6%); type: physicochemical; conditions: read-out: Stability
[13] = Antitumor activity against human Lung cancer cells in metastasis model; type: functional, Cancer cell lines
MX1 [14] = experiment: Potentiation of taxol-induced antitumor activity against human MX1 cells xenografted in mouse at 65 mg/kg, ip for 5 days co-administered with taxol at 5 mg/kg, iv on day 7 post challenge; type: functional, organism-based; method in brief: as §2
MX1 [15] = experiment: Antitumor activity against human MX1 cells xenografted in mouse at 65 mg/kg, ip for 5 days; type: functional, organism-based; set-up: dose 65 mg/kg; method in brief: as §2
[16] = Stability of the compound assessed as purity after 2 months by HPLC method (reference value: 99.3%); type: physicochemical; conditions: 1461 h

Compound: O=C(OCN1C(=O)CCC(N2C(=O)c3ccccc3C2=O)C1=O)c1cccnc1.O=S(=O)(O)c1ccccc1 (stereo not drawn)
- bioavailability [1]: 60.7%
- Activity (Rattus norvegicus): Active
- Activity (Mus musculus [2]): Non-toxic
- Activity (Mus musculus [3]): Non-toxic
- Stability [4]: Stable
- Stability [5]: Stable
- solubility at 8 h [6]: 840 µg/mL

Compound: CC(=O)O[C@H]1C(=O)[C@@]2(C)[C@H]([C@H](OC(=O)c3ccccc3)[C@]3(O)C[C@H](OC(=O)[C@H](O)[C@@H](NC(=O)c4ccccc4)c4ccccc4)C(C)=C1C3(C)C)[C@]1(OC(C)=O)CO[C@@H]1C[C@@H]2O [PACLITAXEL]
- Activity (MX1 [7]): 33.1%

Compound: O=C1CCC(N2C(=O)c3ccccc3C2=O)C(=O)N1 (stereo not drawn) [THALIDOMIDE]
- inhibition at 72 h [8]: 40%
- Activity (HUVEC [9]): 53%

Compound: O=C(OCN1C(=O)CCC(N2C(=O)c3ccccc3C2=O)C1=O)c1ccncc1 (stereo not drawn)
- Activity (HUVEC [10]): 88%
- IC50 (ECV-304): 180 nM
- growth inhibition (GI) (ECV-304): Dose-dependent effect

Compound: O=C1CCC(N2C(=O)c3ccccc3C2=O)C(=O)N1CO (stereo not drawn)
- MTD at 336 h [11]: 100 mg/kg
- inhibition (INH) (PC-3): 90%
- remaining at 730.5 h [12]: 58.9%
- inhibition (INH) [13]: 87%

Compound: O=C(OCN1C(=O)CCC(N2C(=O)c3ccccc3C2=O)C1=O)c1cccnc1 (stereo not drawn) [listing 1 of 2 here]
- Activity (MX1 [14]): Active
- Activity (MX1 [15]): inactive

Compound: Cl.O=C(OCN1C(=O)CCC(N2C(=O)c3ccccc3C2=O)C1=O)c1cccnc1 (stereo not drawn)
- Stability [16]: Stable
- Stability [4]: Stable
- solubility at 8 h [6]: 1480 µg/mL

Compound: O=C(OCN1C(=O)CCC(N2C(=O)c3ccccc3C2=O)C1=O)c1cccnc1 (stereo not drawn) [listing 2 of 2 here]
- Activity (HUVEC [10]): 88%
- IC50 (ECV-304): 120 nM
- growth inhibition (GI) (ECV-304): Dose-dependent effect

Compound: O=C(OCN1C(=O)CCC(N2C(=O)c3ccccc3C2=O)C1=O)c1ccccn1 (stereo not drawn)
- Activity (HUVEC [10]): 88%
- IC50 (ECV-304): 100 nM
- growth inhibition (GI) (ECV-304): Dose-dependent effect
